Calls of active or inactive are those of the source. No cut-off for these calls is given here.
How the values were obtained:
[1] = target: Peroxisome proliferator-activated receptor gamma (Mus musculus) (UniProt P37238); test: Transactivation of PPARgamma (mouse) expressed in 3T3-L1 cells incubated for 24 hrs by luciferase reporter gene assay relative to rosiglitazone
Rattus norvegicus [2] = test: Antidiabetic activity in Wistar rat model of streptozotocin-induced diabetes assessed as reduction in plasma glucose level at 30 mg/kg, po and dosage repeated for 15 days by GOD-POD method; assay type: functional, organism-based; set-up: dose 30 mg/kg
Rattus norvegicus [3] = test: Effect on body weight in Wistar rat model of streptozotocin-induced diabetes at 30 mg/kg, po measured over 15 days; assay type: ADME, organism-based; set-up: dose 30 mg/kg, route oral; conditions: in vivo, 360 h
Rattus norvegicus [4] = test: Antidiabetic activity in overnight fasted Wistar rat assessed as reduction in plasma glucose level at 30 mg/kg, po by oral glucose tolerance test; assay type: functional, organism-based; set-up: dose 30 mg/kg
Procedure, shortened: (§1)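 Normal Wistar rats were given a glucose load by the oral glucose tolerance method, and plasma glucose rise was followed after oral test dosing. Glibenclamide was the reference drug. Data are mean ± SEM of six observations versus control, analysed by one-way ANOVA with Dunnett test (p < 0.05, p < 0.01).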

Rattus norvegicus [5] = test: Increase in body weight in Wistar rat model of streptozotocin-induced diabetes at 30 mg/kg, po measured over 15 days; assay type: ADME, organism-based; set-up: dose 30 mg/kg, route oral; conditions: in vivo, 360 h
3T3-L1 = test: Increase in PPARgamma gene expression in mouse 3T3L1 cells at 10 uM incubated for 24 hrs by RT-PCR method; assay type: functional
Rattus norvegicus [6] = test: Antidiabetic activity in Wistar rat model of streptozotocin-induced diabetes assessed as reduction in plasma glucose level at 36 mg/kg, po and dosage repeated for 15 days by GOD-POD method; assay type: functional, organism-based; set-up: dose 36 mg/kg
Rattus norvegicus [7] = test: Antidiabetic activity in overnight fasted Wistar rat assessed as reduction in plasma glucose level at 36 mg/kg, po by oral glucose tolerance test; assay type: functional, organism-based; set-up: dose 36 mg/kg
Procedure, shortened: as §1

Rattus norvegicus [8] = test: Effect on body weight in Wistar rat model of streptozotocin-induced diabetes at 36 mg/kg, po measured over 15 days; assay type: ADME, organism-based; set-up: dose 36 mg/kg, route oral; conditions: in vivo, 360 h

Chain of Peroxisome proliferator-activated receptor gamma (Mus musculus) (P37238 whole entry, looked up): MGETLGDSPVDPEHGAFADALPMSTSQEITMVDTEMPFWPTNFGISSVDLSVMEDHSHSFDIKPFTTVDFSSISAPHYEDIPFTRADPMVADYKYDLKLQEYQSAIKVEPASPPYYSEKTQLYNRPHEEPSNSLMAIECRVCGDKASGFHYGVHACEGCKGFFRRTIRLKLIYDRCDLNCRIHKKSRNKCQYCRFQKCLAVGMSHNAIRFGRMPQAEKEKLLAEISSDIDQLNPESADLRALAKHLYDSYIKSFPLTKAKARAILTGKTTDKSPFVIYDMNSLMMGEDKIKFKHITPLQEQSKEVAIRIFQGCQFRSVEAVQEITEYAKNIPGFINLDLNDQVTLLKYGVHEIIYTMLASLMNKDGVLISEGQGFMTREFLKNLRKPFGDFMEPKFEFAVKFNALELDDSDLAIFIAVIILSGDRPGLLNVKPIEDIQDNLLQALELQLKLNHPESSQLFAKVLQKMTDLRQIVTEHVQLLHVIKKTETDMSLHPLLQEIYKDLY

Compound	Activity [1]	inhibition (Rattus norvegicus [2])	Activity (Rattus norvegicus [3])	inhibition (Rattus norvegicus [4])	Activity (Rattus norvegicus [5])	fold change (FC) (3T3-L1)	inhibition (Rattus norvegicus [6])	inhibition (Rattus norvegicus [7])	Activity (Rattus norvegicus [8])
Cc1ccc(C2CC(c3cccs3)=NN2c2ccc(S(=O)(=O)NC(=O)Nc3ccccc3C)cc2)s1 (stereo not drawn)			Non-toxic						
COc1ccc(C2CC(c3cccs3)=NN2c2ccc(S(=O)(=O)NC(=O)Nc3ccc(C)cc3)cc2)cc1 (stereo not drawn)	inactive		Non-toxic	Active					
O=C(NCc1ccccc1)NS(=O)(=O)c1ccc(N2N=C(c3cccs3)CC2c2cccs2)cc1 (stereo not drawn)	inactive		Non-toxic	Active					
CN(CCOc1ccc(CC2SC(=O)NC2=O)cc1)c1ccccn1 (stereo not drawn) [ROSIGLITAZONE]						1.5	Active	Active	Toxic
COc1ccc(NC(=O)NS(=O)(=O)c2ccc(N3N=C(c4cccs4)CC3c3cccs3)cc2)cc1 (stereo not drawn)	inactive	Active	Non-toxic	Active					
Cc1ccc(NC(=O)NS(=O)(=O)c2ccc(N3N=C(c4cccs4)CC3c3cccs3)cc2)cc1 (stereo not drawn)	inactive		Non-toxic	Active					
COc1ccc(Cl)cc1C(=O)NCCc1ccc(S(=O)(=O)NC(=O)NC2CCCCC2)cc1 [GLYBURIDE]	inactive	Active		Active	Toxic	1			
CN(C)c1ccc(C2CC(c3cccs3)=NN2c2ccc(S(=O)(=O)NC(=S)NCc3ccccc3)cc2)cc1 (stereo not drawn)	inactive		Non-toxic	Active					
CCCCNC(=O)NS(=O)(=O)c1ccc(N2N=C(c3cccs3)CC2c2cccs2)cc1 (stereo not drawn)	inactive			Active	Toxic				
Cc1ccc(NC(=O)NS(=O)(=O)c2ccc(N3N=C(c4cccs4)CC3c3ccc(N(C)C)cc3)cc2)cc1 (stereo not drawn)	inactive		Non-toxic	Active					

Now from value to compound, other results behind:

Activity [1]	Compound	inhibition (Rattus norvegicus [2])	Activity (Rattus norvegicus [3])	inhibition (Rattus norvegicus [4])	Activity (Rattus norvegicus [5])	fold change (FC) (3T3-L1)	inhibition (Rattus norvegicus [6])	inhibition (Rattus norvegicus [7])	Activity (Rattus norvegicus [8])
inactive	O=C(NCc1ccccc1)NS(=O)(=O)c1ccc(N2N=C(c3cccs3)CC2c2ccccc2)cc1 (stereo not drawn)	Active	Non-toxic	Active					
inactive	CCCCNC(=O)NS(=O)(=O)c1ccc(N2N=C(c3cccs3)CC2c2ccccc2)cc1 (stereo not drawn)	Active		Active	Toxic				
inactive	Cc1ccc(C2CC(c3cccs3)=NN2c2ccc(S(=O)(=O)NC(=O)NCc3ccccc3)cc2)s1 (stereo not drawn)		Non-toxic	Active					
inactive	COc1ccc(NC(=O)NS(=O)(=O)c2ccc(N3N=C(c4cccs4)CC3c3ccccc3)cc2)cc1 (stereo not drawn)	Active	Non-toxic	Active					
inactive	Cc1ccccc1NC(=O)NS(=O)(=O)c1ccc(N2N=C(c3cccs3)CC2c2ccccc2)cc1 (stereo not drawn)	Active	Non-toxic	Active		0.95			
inactive	CN(C)c1ccc(C2CC(c3cccs3)=NN2c2ccc(S(=O)(=O)NC(=O)NCc3ccccc3)cc2)cc1 (stereo not drawn)			Active	Toxic				
inactive	Cc1ccc(NC(=O)NS(=O)(=O)c2ccc(N3N=C(c4cccs4)CC3c3ccccc3)cc2)cc1 (stereo not drawn)	Active		Active					

From ChEMBL document CHEMBL3351675, “Novel benzenesulfonylureas containing thiophenylpyrazoline moiety as potential antidiabetic and anticancer agents” (Bioorg Med Chem Lett, 2014)
